# Measurements of several laboratories.
# Compare with care: the assays were run in different laboratories.
# Cell line: HT-29
# Observed: cell growth or viability
Structure (SMILES),test,conditions,quantity,result
COc1ccc(C(=O)/C=C/c2cccc(Br)c2)cc1S(N)(=O)=O,SRB,48 h,GI50,1600 nM
CC/C(=C(\c1ccccc1)c1ccc(OCCN(C)C)cc1)c1ccccc1,ATP luminescence,72 h,EC90,8400 nM
Cn1c(=O)c(NN=C2C(=O)Nc3ccc(F)cc32)nc2ccccc21,,30 µM,inhibition,48.1%
COc1cccc(Oc2ccccc2NC(=O)CNC(=O)c2cccc3ccccc23)c1,SRB,48 h,GI50,110 nM
S=C([S][Au-][P+](CCCCCC[P+]([Au-][S]C(=S)n1cccn1)(c1ccccc1)c1ccccc1)(c1ccccc1)c1ccccc1)n1cccn1,,,GI50,642 nM
COc1ccc(C(=O)/C=C/c2cc3c(cc2Br)OCO3)cc1S(N)(=O)=O,SRB,48 h,GI50,1900 nM
CCN(CC)CCNC(=O)c1c(C)[nH]c(/C=C2\C(=O)Nc3ccc(F)cc32)c1C,,30 µM,inhibition,59.5%
Cc1cc(C)n(C(=S)[S][Au][PH](CCCCCC[PH]([Au][S]C(=S)n2nc(C)cc2C)(c2ccccc2)c2ccccc2)(c2ccccc2)c2ccccc2)n1,,,GI50,458 nM
CCN(CC)CCNC(=O)c1c(C)[nH]c(/C=C2\C(=O)Nc3ccc(F)cc32)c1C,,,IC50,10100 nM
